Experimental data as given in ChEMBL document CHEMBL3739298, “(9βH)-Pimaranes and Derivatives from the Tuber of Icacina trichantha” (J Nat Prod, 2015).

Legend:
Assay type in all cases: functional, cell-based; call rule not given here
MDA-MB-435 = assay: Cytotoxicity against human MDA-MB-435 cells after 72 hrs by cell proliferation assay
Summary of the method: (§1)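 Cells from ATCC grown at 37 °C, 5% CO2 in RPMI 1640 with 10% FBS, penicillin 100 units/mL, streptomycin 100 μg/mL. Log-phase cells trypsinized, washed twice, seeded at 5000/well, left overnight. DMSO-dissolved samples tested at 20, 4, 0.8, 0.16, 0.032 μM (final DMSO 0.5%) for 72 h at 37 °C. Viable cells read by MTS-type absorbance assay; IC50 relative to DMSO control.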

MDA-MB-231 = assay: Cytotoxicity against human MDA-MB-231 cells after 72 hrs by cell proliferation assay; summary of the method: as §1
[1] = Cytotoxicity against human OVCAR3 cells after 72 hrs by cell proliferation assay; conditions: ovcar-3; summary of the method: as §1

Compound	IC50 (MDA-MB-435; mda-mb-435)	IC50 (MDA-MB-231)	IC50 [1]	IC50 (MDA-MB-435; Homo sapiens, MDA-MB-435, 72 h, read-out: IC50) [µM]
C[C@]12C(=O)OC[C@@]3(CC[C@@H]1O)[C@@H]1CC(=O)c4ccoc4[C@@H]1C[C@@H](O)[C@H]32	Not Active	Not Active	Not Active	
C[C@@]12C(=O)CC[C@]3(C)[C@@H]4CC[C@@]5(C)[C@@H](O)CO[C@H]5C4=C[C@@H](OC1=O)[C@@H]23	Not Active	Not Active	Not Active	
COc1cc2c(c3occc13)[C@@H](O)[C@H]1OC(=O)[C@]3(C)[C@H]1[C@]21CCC3(O)OC1	Not Active	Not Active	Not Active	
CO[C@@]12OC[C@@H](O)[C@]1(C)CC[C@@H]1C2=C[C@H]2OC(=O)[C@]3(C)[C@H]2[C@]12CCC3(O)OC2		Not Active	Not Active	7.04
C[C@]12C(=O)O[C@@H]3Cc4c(cc(O)c5ccoc45)[C@@]4(CCC1(O)OC4)[C@@H]32	Not Active	Not Active	Not Active	
